Drawing on ChEMBL document CHEMBL4007404, “Identification of High-Potency Human TLR8 and Dual TLR7/TLR8 Agonists in Pyrimidine-2,4-diamines” (J Med Chem, 2017), this text covers Activity and inhibition for two compounds.

Each structure is given as a SMILES string. The source made the active and inactive calls. No cut-off for these calls is given here.

Data set [1] addresses T1, Toll-like receptor 7 (Homo sapiens) (UniProt Q9NYK1).
T1 sequence (whole entry): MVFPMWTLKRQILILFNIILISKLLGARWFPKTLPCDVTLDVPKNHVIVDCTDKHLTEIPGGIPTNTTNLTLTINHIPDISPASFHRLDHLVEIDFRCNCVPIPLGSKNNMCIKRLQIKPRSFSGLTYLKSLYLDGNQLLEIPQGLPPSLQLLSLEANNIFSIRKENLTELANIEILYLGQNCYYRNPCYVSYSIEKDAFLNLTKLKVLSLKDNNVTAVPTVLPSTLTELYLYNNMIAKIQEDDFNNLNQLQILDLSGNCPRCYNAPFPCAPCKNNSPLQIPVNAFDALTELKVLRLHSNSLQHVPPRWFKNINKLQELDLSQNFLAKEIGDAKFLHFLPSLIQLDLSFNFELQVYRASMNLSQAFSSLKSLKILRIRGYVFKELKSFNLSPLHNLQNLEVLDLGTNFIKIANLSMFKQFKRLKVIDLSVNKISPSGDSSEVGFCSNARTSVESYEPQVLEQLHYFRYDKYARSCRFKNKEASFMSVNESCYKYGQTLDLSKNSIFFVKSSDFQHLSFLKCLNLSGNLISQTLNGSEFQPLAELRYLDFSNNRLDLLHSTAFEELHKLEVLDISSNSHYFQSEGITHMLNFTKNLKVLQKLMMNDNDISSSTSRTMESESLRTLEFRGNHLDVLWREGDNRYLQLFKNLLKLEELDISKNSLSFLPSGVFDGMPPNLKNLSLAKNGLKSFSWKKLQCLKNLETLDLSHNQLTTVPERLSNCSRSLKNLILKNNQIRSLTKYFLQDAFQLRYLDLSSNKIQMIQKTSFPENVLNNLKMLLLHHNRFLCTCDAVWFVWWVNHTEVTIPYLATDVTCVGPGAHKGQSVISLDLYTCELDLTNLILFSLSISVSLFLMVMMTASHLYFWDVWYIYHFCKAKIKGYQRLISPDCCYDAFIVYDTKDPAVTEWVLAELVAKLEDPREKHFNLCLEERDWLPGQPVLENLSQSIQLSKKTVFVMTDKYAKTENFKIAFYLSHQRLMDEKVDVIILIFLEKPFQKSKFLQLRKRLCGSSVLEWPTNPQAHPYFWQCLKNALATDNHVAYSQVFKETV
Put plainly: Agonist activity at human TLR7 expressed in HEK293 cells co-expressing secreted alkaline phosphatase assessed as induction of NF-kappaB/AP-1 promoter activity by measuring increase in secreted alkaline phosphatase level at 100 uM by spectrophotometric method. Type of data set: cell-based.

Data set [2] addresses Toll-like receptor 2 (Homo sapiens) (UniProt O60603). Put plainly: Activity at human TLR2 expressed in HEK293 cells co-expressing secreted alkaline phosphatase assessed as induction of NF-kappaB/AP-1 promoter activity by measuring increase in secreted alkaline phosphatase level by spectrophotometric method. Format: cell-based. The procedure, abridged:
(§1)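 HEK293 cells stably co-transfected with the relevant human TLR (2, 3, 4, 5, 7, 8 or 9) plus an NF-κB/AP-1-driven secreted alkaline phosphatase reporter, kept in selection medium. Cells at ~10⁵ cells/ml were exposed to graded concentrations of stimuli in 384-well format, liquid-handler assisted. Supernatant sAP was read at 620 nm with an alkaline phosphatase-specific chromogen.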

Data set [3] has as its target T2, Toll-like receptor 9 (Homo sapiens) (UniProt Q9NR96).
T2 sequence (whole entry): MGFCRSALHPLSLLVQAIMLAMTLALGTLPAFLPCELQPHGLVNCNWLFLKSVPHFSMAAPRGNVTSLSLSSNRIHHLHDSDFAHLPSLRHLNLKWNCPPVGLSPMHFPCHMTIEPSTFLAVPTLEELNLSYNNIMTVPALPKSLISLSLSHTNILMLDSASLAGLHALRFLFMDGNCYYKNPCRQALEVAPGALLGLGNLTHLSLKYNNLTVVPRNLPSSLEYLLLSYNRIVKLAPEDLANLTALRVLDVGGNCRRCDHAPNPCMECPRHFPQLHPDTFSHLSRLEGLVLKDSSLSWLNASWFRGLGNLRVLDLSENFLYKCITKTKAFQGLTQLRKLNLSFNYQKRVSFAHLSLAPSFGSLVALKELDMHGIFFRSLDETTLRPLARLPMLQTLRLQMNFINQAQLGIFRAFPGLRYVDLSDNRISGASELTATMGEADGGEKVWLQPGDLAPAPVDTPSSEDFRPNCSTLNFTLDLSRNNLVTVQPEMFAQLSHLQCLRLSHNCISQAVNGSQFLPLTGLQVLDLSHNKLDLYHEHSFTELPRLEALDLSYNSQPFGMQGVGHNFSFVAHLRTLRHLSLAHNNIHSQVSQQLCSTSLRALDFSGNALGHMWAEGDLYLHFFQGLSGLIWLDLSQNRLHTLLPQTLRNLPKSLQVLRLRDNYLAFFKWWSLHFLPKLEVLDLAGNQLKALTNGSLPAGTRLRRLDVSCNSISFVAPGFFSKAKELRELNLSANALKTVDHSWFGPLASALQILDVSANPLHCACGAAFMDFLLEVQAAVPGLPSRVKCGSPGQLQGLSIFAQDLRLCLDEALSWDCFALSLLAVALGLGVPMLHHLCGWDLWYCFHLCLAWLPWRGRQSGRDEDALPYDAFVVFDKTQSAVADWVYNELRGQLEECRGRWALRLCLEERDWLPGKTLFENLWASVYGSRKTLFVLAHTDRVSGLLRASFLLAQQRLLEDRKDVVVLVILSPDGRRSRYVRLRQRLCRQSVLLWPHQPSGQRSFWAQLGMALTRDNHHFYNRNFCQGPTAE
Put plainly: Activity at human TLR9 expressed in HEK293 cells co-expressing secreted alkaline phosphatase assessed as induction of NF-kappaB/AP-1 promoter activity by measuring increase in secreted alkaline phosphatase level by spectrophotometric method. Type of data set: cell-based. The procedure, abridged: as §1

In data set [4] the target is Toll-like receptor 3 (Homo sapiens) (UniProt O15455). Put plainly: Activity at human TLR3 expressed in HEK293 cells co-expressing secreted alkaline phosphatase assessed as induction of NF-kappaB/AP-1 promoter activity by measuring increase in secreted alkaline phosphatase level by spectrophotometric method. Format: cell-based. The procedure, abridged: as §1
In data set [5] the target is Toll-like receptor 4 (Homo sapiens) (UniProt O00206). Put plainly: Activity at human TLR4 expressed in HEK293 cells co-expressing secreted alkaline phosphatase assessed as induction of NF-kappaB/AP-1 promoter activity by measuring increase in secreted alkaline phosphatase level by spectrophotometric method. Format: cell-based. The procedure, abridged: as §1
Data set [6] deals with Toll-like receptor 5 (Homo sapiens) (UniProt O60602). Put plainly: Activity at human TLR5 expressed in HEK293 cells co-expressing secreted alkaline phosphatase assessed as induction of NF-kappaB/AP-1 promoter activity by measuring increase in secreted alkaline phosphatase level by spectrophotometric method. Type of data set: cell-based. The procedure, abridged: as §1
The target of data set [7] is T3, Toll-like receptor 8 (Homo sapiens) (UniProt Q9NR97).
T3 sequence (whole entry): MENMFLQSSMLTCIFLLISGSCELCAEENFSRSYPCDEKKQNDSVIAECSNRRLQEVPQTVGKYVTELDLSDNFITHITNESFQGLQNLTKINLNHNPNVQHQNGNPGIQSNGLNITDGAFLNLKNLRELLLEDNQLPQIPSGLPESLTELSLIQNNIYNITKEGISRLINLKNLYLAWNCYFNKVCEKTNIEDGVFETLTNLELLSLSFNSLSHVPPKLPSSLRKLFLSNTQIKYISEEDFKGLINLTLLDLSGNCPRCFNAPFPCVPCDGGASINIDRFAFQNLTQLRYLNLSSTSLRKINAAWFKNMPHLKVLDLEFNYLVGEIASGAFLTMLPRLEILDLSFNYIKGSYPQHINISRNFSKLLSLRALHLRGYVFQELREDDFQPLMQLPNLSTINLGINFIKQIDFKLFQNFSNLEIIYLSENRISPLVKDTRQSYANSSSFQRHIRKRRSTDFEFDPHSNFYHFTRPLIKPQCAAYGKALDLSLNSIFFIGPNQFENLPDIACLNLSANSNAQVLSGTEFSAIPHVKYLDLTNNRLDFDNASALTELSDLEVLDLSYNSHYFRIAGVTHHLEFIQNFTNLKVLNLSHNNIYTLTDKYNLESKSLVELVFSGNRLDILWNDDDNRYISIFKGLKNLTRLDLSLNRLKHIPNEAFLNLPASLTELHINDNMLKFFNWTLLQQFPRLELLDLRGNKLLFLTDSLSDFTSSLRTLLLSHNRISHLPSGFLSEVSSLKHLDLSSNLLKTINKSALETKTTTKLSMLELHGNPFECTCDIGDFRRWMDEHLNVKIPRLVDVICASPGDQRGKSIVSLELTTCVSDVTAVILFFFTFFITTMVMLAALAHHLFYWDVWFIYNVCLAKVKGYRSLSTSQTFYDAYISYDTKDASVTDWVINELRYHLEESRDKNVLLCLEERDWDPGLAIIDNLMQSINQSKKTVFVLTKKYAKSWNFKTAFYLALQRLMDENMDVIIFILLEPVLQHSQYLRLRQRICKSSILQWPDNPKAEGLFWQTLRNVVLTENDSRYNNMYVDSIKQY
Put plainly: Agonist activity at human TLR8 expressed in HEK293 cells co-expressing secreted alkaline phosphatase assessed as induction of NF-kappaB/AP-1 promoter activity by measuring increase in secreted alkaline phosphatase level by spectrophotometric method. Type of data set: cell-based. The procedure, abridged: as §1

Data set [8] concerns the target T3, Toll-like receptor 8 (Homo sapiens). Put plainly: Agonist activity at TLR8 in human CD141 positive conventional dendritic cells assessed as upregulation of CD80 expression after 16 hrs by efluor 780 dye based flow cytometry. The procedure, abridged: (§2)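 Human PBMCs were incubated with serial compound dilutions at 37 °C for 16 h, with DMSO controls. Cells were stained with eFluor780 viability dye, then lineage and DC antibodies plus CD80 PE, and fixed. 250,000 gated events were acquired. pDCs were gated as Live Lin⁻ CD123⁺ CD303⁺ CD304⁺ HLA-DR⁺. cDCs were gated as Lin⁻ CD1c⁺ CD141⁻ CD11c⁺ HLA-DR⁺ or Lin⁻ CD141⁺ CD1c⁻ HLA-DR⁺. Median fluorescence intensity was quantified.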
Background: In flow cytometry, cells or beads pass a laser one at a time.

For data set [9], the target named is T1, Toll-like receptor 7 (Homo sapiens). Put plainly: Agonist activity at TLR7 in human plasmacytoid dendritic cells assessed as upregulation of CD80 expression after 16 hrs by efluor 780 dye based flow cytometry. The procedure, abridged: as §2
The test system of a further data set is HEK293. Put plainly: Cytotoxicity against HEK293 cells expressing human TLR7 or TLR8 at 10^-4M. To be noted: hek293, 100 µM. Type of data set: cell-based.
For data set [10], the target named is T1, Toll-like receptor 7 (Homo sapiens). Put plainly: Agonist activity at human TLR7 expressed in HEK293 cells co-expressing secreted alkaline phosphatase assessed as induction of NF-kappaB/AP-1 promoter activity by measuring increase in secreted alkaline phosphatase level by spectrophotometric method. Format: cell-based. The procedure, abridged: as §1
The target is the same in data set [11]. Put plainly: Inhibition of human TLR7 expressed in HEK293 cells co-expressing secreted alkaline phosphatase assessed as NF-kappaB/AP-1 promoter activity by measuring increase in secreted alkaline phosphatase level at higher concentration by spectrophotometric method. Format: cell-based.
The target in data set [12] is T3, Toll-like receptor 8 (Homo sapiens). Put plainly: Agonist activity at TLR8 in human […] conventional dendritic cells assessed as upregulation of CD80 expression after 16 hrs by efluor 780 dye based flow cytometry. The procedure, abridged:
as §2

Data set [13] has the same target. Put plainly: Inhibition of human TLR8 expressed in HEK293 cells co-expressing secreted alkaline phosphatase assessed as NF-kappaB/AP-1 promoter activity by measuring increase in secreted alkaline phosphatase level at higher concentration by spectrophotometric method. Format: cell-based.

Toll-like receptor 4 (Homo sapiens), sequence (O00206 whole entry): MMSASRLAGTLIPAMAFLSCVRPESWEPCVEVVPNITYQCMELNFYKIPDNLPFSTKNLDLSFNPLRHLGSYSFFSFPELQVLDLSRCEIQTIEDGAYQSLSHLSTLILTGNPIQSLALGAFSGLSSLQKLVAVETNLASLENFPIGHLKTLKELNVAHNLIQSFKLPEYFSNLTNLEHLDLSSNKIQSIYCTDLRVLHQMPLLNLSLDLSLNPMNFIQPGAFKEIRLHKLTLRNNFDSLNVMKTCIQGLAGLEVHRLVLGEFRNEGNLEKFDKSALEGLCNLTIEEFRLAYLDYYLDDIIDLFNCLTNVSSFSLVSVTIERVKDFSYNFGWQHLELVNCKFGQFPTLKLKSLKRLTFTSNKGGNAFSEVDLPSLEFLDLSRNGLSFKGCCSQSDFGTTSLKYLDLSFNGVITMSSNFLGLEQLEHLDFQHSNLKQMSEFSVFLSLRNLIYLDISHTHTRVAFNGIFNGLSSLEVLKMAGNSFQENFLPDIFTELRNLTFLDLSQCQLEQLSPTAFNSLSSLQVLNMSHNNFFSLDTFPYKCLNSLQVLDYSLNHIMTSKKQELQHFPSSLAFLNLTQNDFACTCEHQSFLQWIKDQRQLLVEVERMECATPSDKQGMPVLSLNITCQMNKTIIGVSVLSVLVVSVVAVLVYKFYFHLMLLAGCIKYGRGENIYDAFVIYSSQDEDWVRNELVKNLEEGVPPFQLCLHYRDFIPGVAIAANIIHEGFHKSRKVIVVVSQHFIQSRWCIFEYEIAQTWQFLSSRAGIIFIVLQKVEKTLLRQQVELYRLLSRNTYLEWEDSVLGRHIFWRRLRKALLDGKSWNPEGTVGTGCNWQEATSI
Toll-like receptor 5 (Homo sapiens), sequence (O60602 whole entry): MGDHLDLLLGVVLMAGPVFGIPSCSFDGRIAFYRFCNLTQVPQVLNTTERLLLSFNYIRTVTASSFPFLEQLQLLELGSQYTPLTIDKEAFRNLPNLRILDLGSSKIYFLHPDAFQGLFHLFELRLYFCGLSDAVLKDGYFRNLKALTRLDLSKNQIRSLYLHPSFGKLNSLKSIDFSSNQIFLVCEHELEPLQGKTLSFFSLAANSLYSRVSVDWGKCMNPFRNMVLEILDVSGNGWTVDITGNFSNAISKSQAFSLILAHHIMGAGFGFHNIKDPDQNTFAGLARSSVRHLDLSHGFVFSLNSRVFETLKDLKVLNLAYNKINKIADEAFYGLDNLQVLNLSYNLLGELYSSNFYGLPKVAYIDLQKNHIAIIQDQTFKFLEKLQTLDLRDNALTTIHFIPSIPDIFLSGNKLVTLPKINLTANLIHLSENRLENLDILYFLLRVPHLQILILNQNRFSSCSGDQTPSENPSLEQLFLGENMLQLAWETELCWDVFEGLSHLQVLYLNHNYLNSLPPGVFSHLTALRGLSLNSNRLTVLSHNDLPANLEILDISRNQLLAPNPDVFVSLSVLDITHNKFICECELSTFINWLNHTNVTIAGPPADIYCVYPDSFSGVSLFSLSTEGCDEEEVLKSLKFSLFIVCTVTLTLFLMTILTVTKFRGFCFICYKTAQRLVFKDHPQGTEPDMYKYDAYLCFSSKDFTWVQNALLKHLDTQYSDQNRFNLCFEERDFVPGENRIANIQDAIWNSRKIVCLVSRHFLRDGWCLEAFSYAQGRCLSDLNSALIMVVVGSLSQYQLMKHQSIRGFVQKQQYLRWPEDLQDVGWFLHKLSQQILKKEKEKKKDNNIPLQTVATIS
Toll-like receptor 3 (Homo sapiens), sequence (O15455 whole entry): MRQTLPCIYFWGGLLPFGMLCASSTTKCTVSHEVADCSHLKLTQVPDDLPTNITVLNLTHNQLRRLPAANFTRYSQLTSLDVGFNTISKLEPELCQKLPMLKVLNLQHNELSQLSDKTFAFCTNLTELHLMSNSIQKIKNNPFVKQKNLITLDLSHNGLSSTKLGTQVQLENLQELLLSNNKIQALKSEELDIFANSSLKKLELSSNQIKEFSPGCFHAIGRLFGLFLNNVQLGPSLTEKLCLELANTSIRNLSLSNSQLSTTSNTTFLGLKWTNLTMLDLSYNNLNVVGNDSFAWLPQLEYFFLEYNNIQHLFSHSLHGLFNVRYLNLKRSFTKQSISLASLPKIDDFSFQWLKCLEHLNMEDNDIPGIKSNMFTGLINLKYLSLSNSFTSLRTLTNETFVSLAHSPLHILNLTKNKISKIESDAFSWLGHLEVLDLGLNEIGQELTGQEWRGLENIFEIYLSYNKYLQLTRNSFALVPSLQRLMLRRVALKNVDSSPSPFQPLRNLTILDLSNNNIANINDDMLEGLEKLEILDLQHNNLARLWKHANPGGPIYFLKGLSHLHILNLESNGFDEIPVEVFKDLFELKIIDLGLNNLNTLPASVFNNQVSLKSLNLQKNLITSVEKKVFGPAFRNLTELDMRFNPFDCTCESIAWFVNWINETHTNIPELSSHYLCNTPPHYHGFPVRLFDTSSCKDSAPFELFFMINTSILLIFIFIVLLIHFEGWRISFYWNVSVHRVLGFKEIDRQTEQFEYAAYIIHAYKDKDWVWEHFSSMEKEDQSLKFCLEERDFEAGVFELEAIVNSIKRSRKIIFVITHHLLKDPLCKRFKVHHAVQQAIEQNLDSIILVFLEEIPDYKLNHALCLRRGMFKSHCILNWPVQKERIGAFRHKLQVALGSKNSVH
Toll-like receptor 2 (Homo sapiens), sequence (O60603 whole entry): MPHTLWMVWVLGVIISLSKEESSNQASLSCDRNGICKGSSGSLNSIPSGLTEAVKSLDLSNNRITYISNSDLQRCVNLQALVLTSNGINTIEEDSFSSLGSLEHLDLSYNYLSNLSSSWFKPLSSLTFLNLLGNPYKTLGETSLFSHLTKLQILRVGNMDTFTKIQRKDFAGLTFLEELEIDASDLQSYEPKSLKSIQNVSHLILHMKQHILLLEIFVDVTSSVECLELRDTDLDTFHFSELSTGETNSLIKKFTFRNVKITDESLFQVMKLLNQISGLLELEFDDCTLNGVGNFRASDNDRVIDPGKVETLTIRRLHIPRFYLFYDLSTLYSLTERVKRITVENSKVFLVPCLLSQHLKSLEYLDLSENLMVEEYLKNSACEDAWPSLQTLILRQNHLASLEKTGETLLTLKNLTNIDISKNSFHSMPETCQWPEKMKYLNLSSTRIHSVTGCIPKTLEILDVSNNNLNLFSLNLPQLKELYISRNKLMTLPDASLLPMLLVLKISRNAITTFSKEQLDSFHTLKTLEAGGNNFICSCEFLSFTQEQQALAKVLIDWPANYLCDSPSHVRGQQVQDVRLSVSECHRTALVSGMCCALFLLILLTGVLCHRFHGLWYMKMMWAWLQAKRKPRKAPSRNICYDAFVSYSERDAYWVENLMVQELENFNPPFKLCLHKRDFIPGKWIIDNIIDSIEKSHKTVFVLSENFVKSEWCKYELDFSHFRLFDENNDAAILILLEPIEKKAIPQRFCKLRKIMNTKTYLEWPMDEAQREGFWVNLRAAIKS

As for `CCCCNc1nc(N)nc(C)c1Cc1ccccc1`, the outcome in data set [1], in [2], in data set [3], in [4], in data set [5] and in data set [6] was inactive.

Consider `CCCCc1nc2c(N)nc3ccccc3c2n1Cc1ccc(CN)cc1`, for which the outcome in data set [7], in [8], in [9], in data set [10] and in data set [12] was Active. Moreover, the Activity result in the data set on HEK293 is “Non-Toxic”. Moreover, the inhibition result in data set [11] and in [13] was “Active” throughout.
